Calls of active or inactive are those of the source. The calls are words filed in the database; no cut-off is given here.

A short description of series [1]: Thermal stability of the compound. Type of series: physicochemical. The procedure, abridged: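 Capture compound incubated 30 min native at 4 °C or denatured at 80 °C as thermal stress. Biological stress was 30 min in HepG2 lysate at 4 and 37 °C. UV irradiation for 10 and 30 min was checked for a single defined photoproduct.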
For series [2], the target named is Prothrombin (Homo sapiens) (UniProt P00734). Briefly: Binding affinity to human recombinant thrombin after 1 hr by Western blot analysis. The procedure, abridged: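 Purified human recombinant thrombin (2 μg) incubated with capture compound for 1 h at 4 °C, with or without preincubation with free drug as competitor. Sample UV-irradiated 10 min, captured on streptavidin beads, then analysed by silver-stained SDS-PAGE and by streptavidin-HRP blot to detect covalent biotinylation.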

Series [3] concerns the target Histamine N-methyltransferase (Homo sapiens) (UniProt P50135). Briefly: Binding affinity to HNMT in human HepG2 cell lysate after 1 hr by capture compound based LC/MS analysis. The series is classed as cell-free. The procedure, abridged:
(§1)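 Capture compound MS: 400 μg HepG2 or K562 lysate in capture buffer, precleared with streptavidin beads 30 min at 4 °C. Competition controls preincubated 30 min at 4 °C with free drug (10 μL of 1 mM). Capture compound (10 μL of 50 μM) equilibrated 1 h at 4 °C, UV-irradiated 10 min, streptavidin bead pulldown, on-bead trypsin digestion, nanoLC-MS/MS. Spectral counts compared capture vs competition (t test). HepG2 in quadruplicate, K562 in duplicate.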

The target of series [4] is T1, Hypoxia up-regulated protein 1 (Homo sapiens) (UniProt Q9Y4L1).
T1 sequence (whole entry): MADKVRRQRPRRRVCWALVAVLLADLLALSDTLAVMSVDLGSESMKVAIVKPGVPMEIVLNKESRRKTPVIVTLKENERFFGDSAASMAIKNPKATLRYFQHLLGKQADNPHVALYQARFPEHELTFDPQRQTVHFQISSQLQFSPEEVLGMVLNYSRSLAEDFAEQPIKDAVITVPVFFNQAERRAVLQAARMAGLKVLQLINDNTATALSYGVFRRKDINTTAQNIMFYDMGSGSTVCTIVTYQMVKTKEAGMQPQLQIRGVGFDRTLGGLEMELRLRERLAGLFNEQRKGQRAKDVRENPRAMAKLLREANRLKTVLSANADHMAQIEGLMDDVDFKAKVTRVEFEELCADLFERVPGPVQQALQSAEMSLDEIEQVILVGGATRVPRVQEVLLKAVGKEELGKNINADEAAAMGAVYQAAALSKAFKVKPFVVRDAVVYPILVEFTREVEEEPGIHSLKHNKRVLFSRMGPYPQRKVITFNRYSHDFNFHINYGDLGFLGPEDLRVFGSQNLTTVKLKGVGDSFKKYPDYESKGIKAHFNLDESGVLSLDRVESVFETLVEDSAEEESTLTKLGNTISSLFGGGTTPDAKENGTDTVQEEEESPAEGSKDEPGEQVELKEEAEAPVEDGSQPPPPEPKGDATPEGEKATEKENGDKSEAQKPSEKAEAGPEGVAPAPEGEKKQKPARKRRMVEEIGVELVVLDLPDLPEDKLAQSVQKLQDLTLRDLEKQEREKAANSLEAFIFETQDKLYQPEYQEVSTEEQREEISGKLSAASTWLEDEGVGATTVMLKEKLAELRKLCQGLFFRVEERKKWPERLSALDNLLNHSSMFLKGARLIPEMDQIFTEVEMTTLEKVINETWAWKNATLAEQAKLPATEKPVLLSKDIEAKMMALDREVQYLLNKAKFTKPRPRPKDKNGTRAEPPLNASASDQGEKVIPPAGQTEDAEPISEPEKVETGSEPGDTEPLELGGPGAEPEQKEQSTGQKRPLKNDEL
Briefly: Binding affinity to HYOU1 in human HepG2 cell lysate after 1 hr by capture compound based LC/MS analysis. The series is classed as cell-free. The procedure, abridged:
as §1

In series [5] the target is Heterogeneous nuclear ribonucleoproteins C1/C2 (Homo sapiens) (UniProt P07910). Briefly: Binding affinity to HNRPC in human HepG2 cell lysate after 1 hr by capture compound based LC/MS analysis. The series is classed as cell-free. The procedure, abridged:
as §1

The target of series [6] is Adenosine kinase (Homo sapiens) (UniProt P55263). In words: Binding affinity to ADK in human HepG2 cell lysate after 1 hr by capture compound based LC/MS analysis. Type of series: cell-free. The procedure, abridged:
as §1

Series [7] concerns the target Histamine N-methyltransferase (Homo sapiens) (UniProt P50135). In words: Binding affinity to HNMT in human K562 cell lysate after 1 hr by capture compound based LC/MS analysis. Type of series: cell-free. The procedure, abridged: as §1
The target of series [8] is T1, Hypoxia up-regulated protein 1 (Homo sapiens). Briefly: Binding affinity to HYOU1 in human K562 cell lysate after 1 hr by capture compound based LC/MS analysis. Type of series: cell-free. The procedure, abridged:
as §1

Series [9] concerns the target Heterogeneous nuclear ribonucleoproteins C1/C2 (Homo sapiens) (UniProt P07910). Briefly: Binding affinity to HNRPC in human K562 cell lysate after 1 hr by capture compound based LC/MS analysis. Type of series: cell-free. The procedure, abridged:
as §1

The target of series [10] is Adenosine kinase (Homo sapiens) (UniProt P55263). Briefly: Binding affinity to ADK in human K562 cell lysate after 1 hr by capture compound based LC/MS analysis. Type of series: cell-free. The procedure, abridged: as §1
Series [11] has as its target T2, Ribosyldihydronicotinamide dehydrogenase [quinone] (Homo sapiens, UniProt P16083).
T2 sequence (P16083 whole entry): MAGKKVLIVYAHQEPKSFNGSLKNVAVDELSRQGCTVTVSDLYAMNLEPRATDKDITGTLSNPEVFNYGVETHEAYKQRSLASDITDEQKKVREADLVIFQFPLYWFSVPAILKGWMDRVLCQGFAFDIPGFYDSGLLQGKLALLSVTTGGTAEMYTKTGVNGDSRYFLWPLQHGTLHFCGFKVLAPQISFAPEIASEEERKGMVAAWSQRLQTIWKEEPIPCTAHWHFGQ
In words: Displacement of (S)-N4-(4-(3-(2-((4-carbamimidoylphenylamino)methyl)-1-methyl-N-(pyridin-2-yl)-1H-benzo[d]imidazole-5-carboxamido)propanamido)butyl)-N1-(15-oxo-19-((3aS,4S,6aR)-2-oxohexahydro-1H-thieno[3,4-d]imidazol-4-yl)-4,7,10-trioxa-14-azanonadecyl)-2-(4-(3-(trifluoromethyl)-3H-diazirin-3-yl)benzamido)succinamide from human recombinant NQO2 after 1 hr by densitometric analysis.

Series [12] concerns the target T2, Ribosyldihydronicotinamide dehydrogenase [quinone]. In words: Inhibition of human recombinant NQO2-mediated mitomycin C metabolism using NADH as cosubstrate incubated for 5 mins prior to NADH addition measured after 30 mins by spectrophotometric analysis. The procedure, abridged:
(§2)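 NQO2 (0.5 μM) with mitomycin C (50 μM) and four inhibitor concentrations in 100 mM potassium phosphate pH 5.8, 5 min at room temperature. Increasing NADH was then added and A340 followed for 30 min at rt. Ki from Lineweaver–Burk, IC50 from competitive Michaelis–Menten kinetics. Two experiments, duplicate points each.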

The target is the same in series [13]. In words: Competitive inhibition of human recombinant NQO2-mediated mitomycin C metabolism using NADH as cosubstrate incubated for 5 mins prior to NADH addition measured after 30 mins by Michaelis-Menten plot analysis. The procedure, abridged:
as §2

Series [14] can be described thus: Inhibition of human alpha thrombin using Boc-Val-Pro-Arg-AMC as substrate after 2 hrs by fluorometric analysis. The procedure, abridged: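 Human α-thrombin at 5.5 ng/mL final with Boc-Val-Pro-Arg-AMC (15 μM) in 50 mM Tris pH 7.5, 150 mM NaCl, 0.05% Tween 20. Compound tested as 16 two-fold dilutions in DMSO, 2.5 mM to 75 nM. Incubated 2 h at room temperature; fluorescence read at ex 355, em 460 nm for percent inhibition.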

Sequence of Adenosine kinase (Homo sapiens) (P55263 2-362 limits assumed): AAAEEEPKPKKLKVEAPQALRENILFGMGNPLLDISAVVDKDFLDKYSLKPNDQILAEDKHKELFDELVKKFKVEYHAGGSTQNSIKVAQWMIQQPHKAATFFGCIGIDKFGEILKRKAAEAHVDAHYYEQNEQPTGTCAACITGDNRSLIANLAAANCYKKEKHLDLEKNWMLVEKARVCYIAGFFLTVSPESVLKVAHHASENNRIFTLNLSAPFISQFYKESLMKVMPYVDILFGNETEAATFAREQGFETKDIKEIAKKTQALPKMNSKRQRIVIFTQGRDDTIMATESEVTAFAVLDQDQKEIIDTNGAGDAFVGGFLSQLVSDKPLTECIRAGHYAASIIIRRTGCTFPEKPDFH
Sequence of Histamine N-methyltransferase (Homo sapiens) (P50135 whole entry): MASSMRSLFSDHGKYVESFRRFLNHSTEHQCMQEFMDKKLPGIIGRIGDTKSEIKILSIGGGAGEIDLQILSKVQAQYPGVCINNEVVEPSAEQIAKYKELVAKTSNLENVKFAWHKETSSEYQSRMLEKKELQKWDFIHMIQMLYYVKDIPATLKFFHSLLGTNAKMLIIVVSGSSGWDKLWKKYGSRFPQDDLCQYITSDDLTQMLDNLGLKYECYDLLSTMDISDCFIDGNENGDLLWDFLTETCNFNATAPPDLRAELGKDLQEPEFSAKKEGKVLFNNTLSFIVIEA
Sequence of Heterogeneous nuclear ribonucleoproteins C1/C2 (Homo sapiens) (P07910 whole entry): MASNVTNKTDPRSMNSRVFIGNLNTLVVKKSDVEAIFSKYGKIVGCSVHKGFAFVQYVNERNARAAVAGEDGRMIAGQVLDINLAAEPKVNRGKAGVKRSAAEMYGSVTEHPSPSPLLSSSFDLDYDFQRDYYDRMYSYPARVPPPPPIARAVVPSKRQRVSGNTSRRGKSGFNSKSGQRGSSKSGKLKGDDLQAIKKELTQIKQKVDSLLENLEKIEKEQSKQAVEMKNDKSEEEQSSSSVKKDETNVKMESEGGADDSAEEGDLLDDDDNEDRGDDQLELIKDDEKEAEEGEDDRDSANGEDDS

`Cn1c(CNc2ccc(C(=N)NCCCCNC(=O)C[C@H](NC(=O)c3ccc(C4(C(F)(F)F)N=N4)cc3)C(=O)NCCCOCCOCCOCCCNC(=O)CCCC[C@@H]3SC[C@@H]4NC(=O)N[C@@H]43)cc2)nc2cc(C(=O)N(CCC(=O)O)c3ccccn3)ccc21`: in series [1], the Stability entry is reported as “Stable”. For the same molecule, the outcome in [2], in [7], in series [8], in series [9] and in series [10] was inactive. For the same molecule, the outcome in series [3], in series [4], in series [5] and in series [6] was Active.
With `N=C(N)c1ccc(CNC(=O)[C@@H]2CCN2C(=O)[C@H](NCC(=O)NCCCCNC(=O)C[C@H](NC(=O)c2ccc(C3(C(F)(F)F)N=N3)cc2)C(=O)NCCCOCCOCCOCCCNC(=O)CCCC[C@@H]2SC[C@@H]3NC(=O)N[C@@H]32)C2CCCCC2)cc1`, the Stability entry in series [1] is recorded as “Stable”. In [2], the outcome was Active.
What is called IC50 is the midpoint of a concentration-inhibition curve. By Ki is commonly meant a dissociation constant, usually derived from enzyme kinetics or from competition with a known ligand. Regarding `CCOC(=O)CCN(C(=O)c1ccc2c(c1)nc(CNc1ccc(C(=N)N)cc1)n2C)c1ccccn1` [DABIGATRAN ETHYL ESTER], the IC50 in [11] was determined as 1500 nM; in [13], 800 nM; in series [14], 1.2 nM. Also, the inhibitory constant (Ki) in [12] was 900 nM.

These data come from ChEMBL document CHEMBL2216748 (J Med Chem, 2012).
